# Calls of active or inactive are those of the source. The calls are words filed in the database; no cut-off is given here.
# Assays:
# AGS [1] = assay: Antiinflammatory activity in human AGS cells assessed as inhibition of IL-8 production at 0.5 ug/mL after 24 hrs; format: functional, cell-based
# How it was run: (§1)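 AGS gastric adenocarcinoma cells were grown in F-12K with 10% FBS. They were seeded at 1 × 10⁵/mL for 24 h, preincubated 1 h with compound at 5 or 0.5 µg/mL, then exposed to H. pylori.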
# Klebsiella pneumoniae = assay: Antibacterial activity against Klebsiella pneumoniae after 18 to 22 hrs by broth microdilution method; format: functional
# How it was run: (§2)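 Clinical respiratory-tract isolates from patients, subcultured for purity and identified conventionally. Broth microdilution per NCCLS in Mueller–Hinton II broth; each plate had growth controls (bacteria, no compound) and medium-only controls. Incubation 18–22 h at 35 °C. MIC taken as the lowest concentration giving complete growth inhibition by unaided eye.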
# [2] = system: Staphylococcus epidermidis; assay: Antibacterial activity against Staphylococcus epidermidis after 18 to 22 hrs by broth microdilution method; format: functional; how it was run: as §2
# Enterobacter = assay: Antibacterial activity against Enterobacter after 18 to 22 hrs by broth microdilution method; format: functional; how it was run: as §2
# Escherichia coli = assay: Antibacterial activity against Escherichia coli after 18 to 22 hrs by broth microdilution method; format: functional; how it was run: as §2
# Citrobacter freundii = assay: Antibacterial activity against Citrobacter freundii after 18 to 22 hrs by broth microdilution method; format: functional; how it was run: as §2
# AGS [3] = assay: Antiinflammatory activity in human AGS cells assessed as inhibition of IL-8 production at 5 ug/mL after 24 hrs; format: functional, cell-based; how it was run: as §1
# Helicobacter pylori [4] = assay: Antibacterial activity against metronidazole-resistant Helicobacter pylori isolate 8 after 72 hrs by agar dilution method; format: functional; details: isolate 8, 72 h
# How it was run: (§3)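 H. pylori clinical isolates (ATCC 43504 control each session) stored at -80 °C and subcultured twice on Columbia agar with 10% horse serum and 0.25% yeast extract. Suspensions of 0.5 McFarland were spotted by Steer's replicator at about 5 × 10⁵ CFU/spot onto agar with twofold compound dilutions. Plates were incubated 72 h at 37 °C in 10% CO₂. MIC was the lowest concentration without visible growth.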
# Helicobacter pylori [5] = assay: Antibacterial activity against Helicobacter pylori ATCC 43504 clinical isolates after 72 hrs by agar dilution method; format: functional; details: ATCC 43504, 72 h
# How it was run: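 Agar dilution per NCCLS. Twenty clinical strains from duodenal ulcer or gastritis patients, with ATCC 43504 as control in each session, were subcultured twice on Columbia agar plus 10% horse serum and 0.25% yeast extract (72 h, 37 °C, 10% CO₂). Inoculum of 0.5 McFarland in Wilkins Chalgren broth, about 5 × 10⁵ CFU/spot by Steer's replicator. Plates held twofold compound dilutions down to 0.0039 µg/mL and were incubated 72 h at 37 °C, 10% CO₂. MIC was the lowest concentration inhibiting visible growth.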
# Staphylococcus aureus = assay: Antibacterial activity against Staphylococcus aureus after 18 to 22 hrs by broth microdilution method; format: functional; how it was run: as §2
# Helicobacter pylori [6] = assay: Antibacterial activity against metronidazole-resistant Helicobacter pylori isolate 20 after 72 hrs by agar dilution method; format: functional; details: isolate 20, 72 h; how it was run: as §3
# [Candida] sake = Antifungal activity against Candida sake after 24 hrs by broth microdilution method; format: functional; details: Fermentozyma sake
# How it was run: (§4)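 Candida isolates from respiratory-tract specimens, tested by NCCLS broth microdilution in Sabouraud dextrose broth. Serial compound dilutions inoculated to 10³/mL, with fungus-only and medium-only controls. Incubated 24 h at 37 °C. MIC was the lowest concentration with complete visible growth inhibition.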
# Staphylococcus hominis = assay: Antibacterial activity against Staphylococcus hominis after 18 to 22 hrs by broth microdilution method; format: functional; how it was run: as §2
# Pichia kudriavzevii = assay: Antifungal activity against Candida krusei after 24 hrs by broth microdilution method; format: functional; how it was run: as §4
# Enterococcus faecalis = assay: Antibacterial activity against Streptococcus faecalis after 18 to 22 hrs by broth microdilution method; format: functional; how it was run: as §2
# Helicobacter pylori [7] = assay: Antibacterial activity against metronidazole-resistant Helicobacter pylori isolate 1 after 72 hrs by agar dilution method; format: functional; details: isolate 1, 72 h; how it was run: as §3
# Helicobacter pylori [8] = assay: Antibacterial activity against metronidazole-resistant Helicobacter pylori NCTC 11637 after 72 hrs by agar dilution method; format: functional; details: NCTC 11637, 72 h; how it was run: as §3
# Klebsiella aerogenes = assay: Antibacterial activity against Enterobacter aerogenes after 18 to 22 hrs by broth microdilution method; format: functional; how it was run: as §2
# Helicobacter pylori [9] = assay: Antibacterial activity against metronidazole-resistant Helicobacter pylori isolate 18 after 72 hrs by agar dilution method; format: functional; details: isolate 18, 72 h; how it was run: as §3
# [10] = system: Staphylococcus haemolyticus; assay: Antibacterial activity against Staphylococcus haemolyticus after 18 to 22 hrs by broth microdilution method; format: functional; how it was run: as §2
# Klebsiella oxytoca = assay: Antibacterial activity against Klebsiella oxytoca after 18 to 22 hrs by broth microdilution method; format: functional; how it was run: as §2
# Candida albicans = assay: Antifungal activity against Candida albicans after 24 hrs by broth microdilution method; format: functional; how it was run: as §4
# Proteus vulgaris = assay: Antibacterial activity against Proteus vulgaris after 18 to 22 hrs by broth microdilution method; format: functional; how it was run: as §2
Structure (SMILES),inhibition (AGS [1]),MIC (Klebsiella pneumoniae) [µg/mL],MIC [2] [µg/mL],MIC (Enterobacter) [µg/mL],MIC (Escherichia coli) [µg/mL],MIC (Citrobacter freundii) [µg/mL],inhibition (AGS [3]),MIC (Helicobacter pylori [4]) [µg/mL],MIC50 (Helicobacter pylori [5]) [µg/mL],MIC90 (Helicobacter pylori [5]) [µg/mL],MIC (Staphylococcus aureus) [µg/mL],MIC (Helicobacter pylori [6]) [µg/mL],MIC ([Candida] sake) [µg/mL],MIC (Staphylococcus hominis) [µg/mL],MIC (Pichia kudriavzevii) [µg/mL],MIC (Enterococcus faecalis) [µg/mL],MIC (Helicobacter pylori [7]) [µg/mL],MIC (Helicobacter pylori [8]) [µg/mL],MIC (Klebsiella aerogenes) [µg/mL],MIC (Helicobacter pylori [9]) [µg/mL],also measured
O=C(O)c1ccc(NC(=O)c2cc3cc(Br)cc(Cl)c3oc2=O)cc1,inactive,> 128,> 128,> 128,> 128,> 128,inactive,32,8,32,> 128,32,> 128,> 128,> 128,> 128,16,32,> 128,16,MIC [10]: > 128 µg/mL; MIC (Klebsiella oxytoca): > 128 µg/mL; MIC (Candida albicans): > 128 µg/mL; MIC (Proteus vulgaris): > 128 µg/mL
COc1ccc2cc(C(=O)Nc3ccc(C(=O)O)cc3)c(=O)oc2c1,inactive,> 128,> 128,> 128,> 128,> 128,inactive,> 128,> 128,> 128,> 128,> 128,> 128,> 128,> 128,> 128,> 128,> 128,> 128,> 128,MIC [10]: > 128 µg/mL; MIC (Klebsiella oxytoca): > 128 µg/mL; MIC (Candida albicans): > 128 µg/mL; MIC (Proteus vulgaris): > 128 µg/mL
CCOC(=O)c1ccc(NC(=O)c2cc3cccc(O)c3oc2=O)cc1,inactive,> 128,> 128,> 128,> 128,> 128,inactive,> 128,> 128,> 128,> 128,> 128,> 128,> 128,> 128,> 128,> 128,> 128,> 128,> 128,MIC [10]: > 128 µg/mL; MIC (Klebsiella oxytoca): > 128 µg/mL; MIC (Candida albicans): > 128 µg/mL; MIC (Proteus vulgaris): > 128 µg/mL
O=C(O)c1ccc(NC(=O)c2cc3cccc(O)c3oc2=O)cc1,inactive,> 128,> 128,> 128,> 128,> 128,inactive,> 128,> 128,> 128,> 128,> 128,> 128,> 128,> 128,> 128,> 128,4,> 128,> 128,MIC [10]: > 128 µg/mL; MIC (Klebsiella oxytoca): > 128 µg/mL; MIC (Candida albicans): > 128 µg/mL; MIC (Proteus vulgaris): > 128 µg/mL
CCOC(=O)c1ccc(NC(=O)c2cc3cc(Br)cc(Br)c3oc2=O)cc1,inactive,> 128,> 128,> 128,> 128,> 128,inactive,64,64,64,> 128,64,> 128,> 128,> 128,> 128,64,64,> 128,64,MIC [10]: > 128 µg/mL; MIC (Klebsiella oxytoca): > 128 µg/mL; MIC (Candida albicans): > 128 µg/mL; MIC (Proteus vulgaris): > 128 µg/mL
O=C(O)c1ccc(NC(=O)c2cc3cc(O)ccc3oc2=O)cc1,inactive,> 128,> 128,> 128,> 128,> 128,inactive,16,16,> 128,> 128,4,> 128,> 128,> 128,> 128,4,16,> 128,16,MIC [10]: > 128 µg/mL; MIC (Klebsiella oxytoca): > 128 µg/mL; MIC (Candida albicans): > 128 µg/mL; MIC (Proteus vulgaris): > 128 µg/mL
O=C(O)c1ccc(NC(=O)c2cc3cc(Br)cc(Br)c3oc2=O)cc1,inactive,> 128,> 128,> 128,> 128,> 128,inactive,16,16,16,> 128,16,> 128,> 128,> 128,> 128,16,16,> 128,16,MIC [10]: > 128 µg/mL; MIC (Klebsiella oxytoca): > 128 µg/mL; MIC (Candida albicans): > 128 µg/mL; MIC (Proteus vulgaris): > 128 µg/mL
O=C(O)c1ccc(NC(=O)c2cc3cc([N+](=O)[O-])ccc3oc2=O)cc1,inactive,> 128,> 128,> 128,> 128,> 128,inactive,64,128,128,> 128,64,> 128,> 128,> 128,> 128,128,128,> 128,128,MIC [10]: > 128 µg/mL; MIC (Klebsiella oxytoca): > 128 µg/mL; MIC (Candida albicans): > 128 µg/mL; MIC (Proteus vulgaris): > 128 µg/mL
CCOC(=O)N1CCC(NC(=O)c2cc3ccccc3oc2=O)CC1,inactive,> 128,> 128,> 128,> 128,> 128,inactive,> 128,> 128,> 128,> 128,> 128,> 128,> 128,> 128,> 128,128,> 128,> 128,128,MIC [10]: > 128 µg/mL; MIC (Klebsiella oxytoca): > 128 µg/mL; MIC (Candida albicans): > 128 µg/mL; MIC (Proteus vulgaris): > 128 µg/mL
Cc1ncc([N+](=O)[O-])n1CCO [METRONIDAZOLE],,,,,,,,64,2,128,,128,,,,,64,128,,128,
CCOC(=O)N1CCC(NC(=O)c2cc3cc(Br)ccc3oc2=O)CC1,inactive,> 128,> 128,> 128,> 128,> 128,inactive,64,64,64,> 128,32,> 128,> 128,> 128,> 128,32,64,> 128,32,MIC [10]: > 128 µg/mL; MIC (Klebsiella oxytoca): > 128 µg/mL; MIC (Candida albicans): > 128 µg/mL; MIC (Proteus vulgaris): > 128 µg/mL

# From ChEMBL document CHEMBL1208768, “Synthesis, selective anti-Helicobacter pylori activity, and cytotoxicity of novel N-substituted-2-oxo-2H-1-benzopyran-3-carboxamides” (Bioorg Med Chem Lett, 2010)
